Results as given in ChEMBL document CHEMBL1153416, “Synthesis and anti-inflammatory properties of 1alpha,25-dihydroxy-16-ene-20-cyclopropyl-24-oxo-vitamin D3, a hypocalcemic, stable metabolite of 1alpha,25-dihydroxy-16-ene-20-cyclopropyl-vitamin D3” (J Med Chem, 2009).
The source made the active and inactive calls. No cut-off for these calls is given here.

Experiments:
Vitamin D3 receptor [1] = molecular target: T1, Vitamin D3 receptor (Homo sapiens, UniProt P11473); experiment: Activation of VDR in human THP1 cells assessed as increase in 25-hydroxyvitamin D-24-hydroxylase mRNA expression by RT-PCR; format: cell-based, THP-1
T1 sequence (P11473 whole entry): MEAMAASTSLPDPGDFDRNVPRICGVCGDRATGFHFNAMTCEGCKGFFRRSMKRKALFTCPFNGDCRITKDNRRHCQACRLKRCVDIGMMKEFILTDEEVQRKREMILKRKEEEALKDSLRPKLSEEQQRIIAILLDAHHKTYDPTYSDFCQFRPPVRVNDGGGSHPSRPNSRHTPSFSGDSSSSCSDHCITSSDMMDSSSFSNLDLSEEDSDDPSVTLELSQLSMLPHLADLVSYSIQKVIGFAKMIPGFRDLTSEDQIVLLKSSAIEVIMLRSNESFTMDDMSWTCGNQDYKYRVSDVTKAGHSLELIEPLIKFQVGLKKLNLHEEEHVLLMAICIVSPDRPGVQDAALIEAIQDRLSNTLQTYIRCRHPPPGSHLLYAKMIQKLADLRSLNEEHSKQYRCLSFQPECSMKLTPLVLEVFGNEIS

[2] = molecular target: T2, Vitamin D3 receptor (Homo sapiens) (UniProt P11473); experiment: Activation of VDR in human PBMC cells assessed as increase in 25-hydroxyvitamin D-24-hydroxylase mRNA expression at 100 pM by RT-PCR; format: cell-based
T2 sequence (whole entry): T1 sequence (P11473 whole entry)
Outline: (§1)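 PBMCs were isolated from buffy coats on a Ficoll gradient. Agonists were freshly diluted in ethanol, with ethanol in the test conditions at no more than 0.00025%. RNA was DNase-treated to exclude genomic DNA. Transcripts were quantified by RT-PCR and normalized to the GAPDH signal.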

Vitamin D3 receptor [3] = molecular target: T1, Vitamin D3 receptor; experiment: Activation of VDR in human THP1 cells assessed as increase in cathelicidin antimicrobial peptide mRNA expression by RT-PCR; format: cell-based, THP-1
PBMC [4] = experiment: Inhibition of LPS-induced IL6 production in human PBMC after 24 hrs by ELISA; format: functional, cell-based
PBMC [5] = experiment: Inhibition of LPS-induced IL12/23p40 production in human PBMC after 24 hrs by ELISA; format: functional, cell-based
[6] = molecular target: T2, Vitamin D3 receptor (Homo sapiens); experiment: Activation of VDR in human PBMC cells assessed as increase in 25-hydroxyvitamin D-24-hydroxylase mRNA expression at 10 pM by RT-PCR; format: cell-based; outline: as §1
[7] = molecular target: T2, Vitamin D3 receptor (Homo sapiens); experiment: Activation of VDR in human PBMC cells assessed as increase in cathelicidin antimicrobial peptide mRNA expression at 10 pM by RT-PCR; format: cell-based; outline: as §1
Mus musculus = experiment: Induction of hypercalceimia in orally dosed C57BL/6 mouse administered daily for 4 days by colorimetric assay; format: functional
Outline: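 Eight-week-old female C57BL/6 mice, 3 per group, were given one oral dose daily for 4 days in miglyol, at 0.01 to 300 µg/kg. Serum was taken by tail bleed on day 5 and calcium measured colorimetrically.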

[8] = molecular target: T2, Vitamin D3 receptor (Homo sapiens); experiment: Activation of VDR in human PBMC cells assessed as increase in cathelicidin antimicrobial peptide mRNA expression at 100 pM by RT-PCR; format: cell-based; outline: as §1
PBMC [9] = experiment: Inhibition of LPS-induced TNFalpha production in human PBMC after 24 hrs by ELISA; format: functional, cell-based
PBMC [10] = experiment: Inhibition of IFN-gamma production in human PBMC after 5 days by ELISA-based mixed lymphocyte reaction assay; format: functional, cell-based; conditions: 120 h

C=C1/C(=C\C=C2/CCC[C@]3(C)C(C4(CCCC(C)(C)O)CC4)=CC[C@@H]23)C[C@@H](O)C[C@@H]1O
EC50 (Vitamin D3 receptor [1]): 0.68 nM
Activity [2]: Active
EC50 (Vitamin D3 receptor [3]): 0.68 nM
IC50 (PBMC [4]): 3.2 nM
IC50 (PBMC [5]): < 0.001 nM
Activity [6]: Active
Activity [7]: Active
MTD (Mus musculus): 1 µg/kg
Activity [8]: Active

C=C1/C(=C\C=C2/CCC[C@]3(C)C(C4(CC#CC(C)(C)O)CC4)=CC[C@@H]23)C[C@@H](O)C[C@@H]1O
IC50 (PBMC [9]): 0.001 nM
IC50 (PBMC [10]): 0.034 nM

C=C1/C(=C\C=C2/CCC[C@]3(C)[C@@H]([C@H](C)CCCC(C)(C)O)CC[C@@H]23)C[C@@H](O)C[C@@H]1O [CALCITRIOL]
MTD (Mus musculus): 0.3 µg/kg

C[C@]12CCC/C(=C\C=C3C[C@@H](O)C[C@H](O)C3)[C@@H]1CC=C2C1(C/C=C/C(O)(C(F)(F)F)C(F)(F)F)CC1
IC50 (PBMC [9]): > 100 nM
IC50 (PBMC [10]): 0.012 nM

C=C1/C(=C\C=C2/CCC[C@]3(C)C(C4(C/C=C/C(O)(C(F)(F)F)C(F)(F)F)CC4)=CC[C@@H]23)C[C@@H](O)C[C@@H]1F
IC50 (PBMC [9]): > 100 nM
IC50 (PBMC [10]): 0.065 nM

C=C1/C(=C\C=C2/CCC[C@]3(C)C(C4(CC#CC(O)(C(F)(F)F)C(F)(F)F)CC4)=CC[C@@H]23)C[C@@H](O)C[C@@H]1O
IC50 (PBMC [9]): 1 nM
IC50 (PBMC [10]): 0.045 nM

C[C@]12CCC/C(=C\C=C3C[C@@H](O)C[C@H](O)C3)[C@@H]1CC=C2C1(CC#CC(O)(C(F)(F)F)C(F)(F)F)CC1
IC50 (PBMC [9]): > 100 nM
IC50 (PBMC [10]): 0.014 nM

CC(C)(O)C#CCC1(C2=CC[C@H]3/C(=C/C=C4C[C@@H](O)C[C@H](O)C4)CCC[C@]23C)CC1
IC50 (PBMC [9]): 0.001 nM
IC50 (PBMC [10]): 0.025 nM

C=C1/C(=C\C=C2/CCC[C@]3(C)C(C4(CCC(=O)C(C)(C)O)CC4)=CC[C@@H]23)C[C@@H](O)C[C@@H]1O
EC50 (Vitamin D3 receptor [1]): 0.69 nM
Activity [2]: Active
EC50 (Vitamin D3 receptor [3]): 0.69 nM
IC50 (PBMC [10]): 0.025 nM
IC50 (PBMC [4]): 3.5 nM
IC50 (PBMC [5]): < 0.001 nM
Activity [6]: Active
Activity [7]: Active
MTD (Mus musculus): 3 µg/kg
Activity [8]: Active

C=C1/C(=C\C=C2/CCC[C@]3(C)C(C4(CC#CC(C)(C)O)CC4)=CC[C@@H]23)C[C@@H](O)C[C@@H]1F
IC50 (PBMC [9]): > 100 nM
IC50 (PBMC [10]): 0.016 nM

C=C1/C(=C\C=C2/CCC[C@]3(C)C(C4(C/C=C/C(O)(C(F)(F)F)C(F)(F)F)CC4)=CC[C@@H]23)C[C@@H](O)C[C@@H]1O
IC50 (PBMC [9]): > 100 nM
IC50 (PBMC [10]): 0.04 nM
